Test results: ChEMBL document CHEMBL5543089, “Discovery of a novel, highly potent EZH2 PROTAC degrader for targeting non-canonical oncogenic functions of EZH2” (Eur J Med Chem, 2024)
Active and inactive are the calls of the source. The rule behind the calls is not given here.

Tests used:
[1] = molecular target: T1, von Hippel-Lindau disease tumor suppressor/Histone-lysine N-methyltransferase EZH2 (Homo sapiens, UniProt Q15910+P40337); assay: PROTAC activity at VHL/EZH2 degradation in hMLLr AML cell line EOL1 cells assessed as protein degradation at 1 uM measured after 24 hrs by Western blot analysis; format: cell-based
T1 sequence (P40337 whole entry, looked up): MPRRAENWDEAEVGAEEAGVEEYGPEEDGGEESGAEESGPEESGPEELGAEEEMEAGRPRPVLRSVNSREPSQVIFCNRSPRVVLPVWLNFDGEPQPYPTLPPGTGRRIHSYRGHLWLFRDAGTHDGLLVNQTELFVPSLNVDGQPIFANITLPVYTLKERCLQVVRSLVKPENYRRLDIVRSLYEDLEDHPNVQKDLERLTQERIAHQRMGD
T1 sequence (Q15910 whole entry, looked up): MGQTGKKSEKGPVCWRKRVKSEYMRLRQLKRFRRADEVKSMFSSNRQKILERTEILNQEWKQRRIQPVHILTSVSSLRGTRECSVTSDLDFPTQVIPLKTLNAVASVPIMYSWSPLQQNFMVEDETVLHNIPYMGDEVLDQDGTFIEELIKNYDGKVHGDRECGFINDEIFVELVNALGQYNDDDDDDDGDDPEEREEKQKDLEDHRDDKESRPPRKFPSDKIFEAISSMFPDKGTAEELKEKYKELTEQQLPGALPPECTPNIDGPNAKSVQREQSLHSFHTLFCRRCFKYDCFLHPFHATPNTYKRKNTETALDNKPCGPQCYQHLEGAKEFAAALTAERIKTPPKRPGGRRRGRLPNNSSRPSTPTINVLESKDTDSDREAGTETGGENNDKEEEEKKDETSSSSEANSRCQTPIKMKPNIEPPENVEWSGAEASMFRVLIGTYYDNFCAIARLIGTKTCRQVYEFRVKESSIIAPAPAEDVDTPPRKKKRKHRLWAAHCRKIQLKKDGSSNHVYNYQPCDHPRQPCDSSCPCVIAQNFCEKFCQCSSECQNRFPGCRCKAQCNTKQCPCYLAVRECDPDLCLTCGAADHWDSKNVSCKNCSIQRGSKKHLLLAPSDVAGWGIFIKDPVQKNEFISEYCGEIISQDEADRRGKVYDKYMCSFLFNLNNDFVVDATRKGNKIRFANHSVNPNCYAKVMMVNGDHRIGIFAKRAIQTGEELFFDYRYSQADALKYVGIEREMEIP
Method in brief: (§1)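 Cells were seeded at 0.5–2 million per well and treated for 24 h, or for the stated times at 300 nM in the time course. Lysis was in RIPA with protease inhibitors; ~10 μg protein was run on SDS-PAGE and blotted to PVDF. Detection used fluorescent immunoblotting for EZH2, EED and SUZ12, with β-actin as loading control. Blots are representative of two biological experiments.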

[2] = molecular target: von Hippel-Lindau disease tumor suppressor/Polycomb protein EED (Homo sapiens) (UniProt O75530+P40337); assay: PROTAC activity at VHL/EED degradation in MLLr AML cell line human EOL1 cells assessed as protein degradation at 1 to 1000 nM measured after 1 to 24 hrs by Western blot analysis; format: cell-based; conditions: dose 1-1000 nM, time 1-24 hrs; method in brief: as §1
[3] = molecular target: von Hippel-Lindau disease tumor suppressor/Polycomb protein SUZ12 (Homo sapiens) (UniProt Q15022+P40337); assay: PROTAC activity at VHL/SUZ12 degradation in MLLr AML cell line human EOL1 cells assessed as protein degradation at 1 to 1000 nM […] measured after 1 to 24 hrs by Western blot analysis; format: cell-based; conditions: dose 1-1000 nM, time 1-24 hrs; method in brief: as §1
[4] = molecular target: Histone-lysine N-methyltransferase, H3 lysine-79 specific (Homo sapiens) (UniProt Q8TEK3); assay: Inhibition of human DOT1L assessed as methyltransferase at 10 uM by radioisotope based MT HotSpot assay relative to control
Chain of Histone-lysine N-methyltransferase, H3 lysine-79 specific (Homo sapiens) (Q8TEK3 whole entry, looked up): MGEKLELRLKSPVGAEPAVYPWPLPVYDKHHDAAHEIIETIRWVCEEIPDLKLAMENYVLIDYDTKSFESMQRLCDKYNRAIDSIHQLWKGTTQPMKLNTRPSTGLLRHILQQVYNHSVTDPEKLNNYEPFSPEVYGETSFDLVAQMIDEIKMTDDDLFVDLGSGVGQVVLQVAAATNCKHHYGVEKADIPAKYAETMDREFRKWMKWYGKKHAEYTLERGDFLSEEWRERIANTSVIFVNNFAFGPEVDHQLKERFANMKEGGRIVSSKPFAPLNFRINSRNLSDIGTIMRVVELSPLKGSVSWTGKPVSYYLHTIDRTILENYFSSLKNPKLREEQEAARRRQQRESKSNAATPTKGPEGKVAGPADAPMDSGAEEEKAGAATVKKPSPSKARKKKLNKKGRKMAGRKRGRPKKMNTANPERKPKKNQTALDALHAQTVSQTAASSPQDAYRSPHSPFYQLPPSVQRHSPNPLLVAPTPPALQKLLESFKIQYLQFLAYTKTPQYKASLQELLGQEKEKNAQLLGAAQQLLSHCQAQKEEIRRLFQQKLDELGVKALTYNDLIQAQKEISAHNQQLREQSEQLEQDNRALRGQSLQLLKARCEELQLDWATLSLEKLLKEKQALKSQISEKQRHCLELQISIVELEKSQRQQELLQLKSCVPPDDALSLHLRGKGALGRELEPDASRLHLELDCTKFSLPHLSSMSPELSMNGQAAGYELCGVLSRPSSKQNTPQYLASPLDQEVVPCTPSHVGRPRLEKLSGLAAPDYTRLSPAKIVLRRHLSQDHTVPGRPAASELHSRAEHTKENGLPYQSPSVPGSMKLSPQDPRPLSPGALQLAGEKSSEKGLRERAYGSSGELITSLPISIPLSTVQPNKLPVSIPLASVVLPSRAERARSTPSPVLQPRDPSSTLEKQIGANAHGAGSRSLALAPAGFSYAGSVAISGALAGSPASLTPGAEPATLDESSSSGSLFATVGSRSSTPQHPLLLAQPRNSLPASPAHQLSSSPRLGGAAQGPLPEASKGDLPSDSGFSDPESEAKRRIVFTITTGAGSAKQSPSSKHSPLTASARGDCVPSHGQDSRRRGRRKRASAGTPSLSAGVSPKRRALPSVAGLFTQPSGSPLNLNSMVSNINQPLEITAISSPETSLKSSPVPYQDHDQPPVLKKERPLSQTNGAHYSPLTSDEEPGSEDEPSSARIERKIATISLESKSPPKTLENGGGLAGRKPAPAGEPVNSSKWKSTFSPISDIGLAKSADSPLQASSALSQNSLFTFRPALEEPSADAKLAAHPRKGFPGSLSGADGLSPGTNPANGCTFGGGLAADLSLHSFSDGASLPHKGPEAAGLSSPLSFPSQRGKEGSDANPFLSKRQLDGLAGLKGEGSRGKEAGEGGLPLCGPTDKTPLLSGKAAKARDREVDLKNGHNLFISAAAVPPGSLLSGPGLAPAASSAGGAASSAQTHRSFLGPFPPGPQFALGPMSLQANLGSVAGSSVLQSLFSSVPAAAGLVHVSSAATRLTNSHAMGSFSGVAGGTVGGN
Method in brief: (§2)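 Radioisotope-based methyltransferase assay (MT HotSpot) run by a contract lab. Compound was tested at 10 μM against a panel of 20 methyltransferases, in duplicate. Values are means ± SD of two replicates.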

[5] = molecular target: Histone-lysine N-methyltransferase 2A (Homo sapiens) (UniProt Q03164); assay: Inhibition of human MLL1 assessed as methyltransferase activity using Nucleosomes as substrate at 10 uM by radioisotope based MT HotSpot assay relative to control; method in brief: as §2
[6] = molecular target: Histone-lysine N-methyltransferase, H3 lysine-36 specific (Homo sapiens) (UniProt Q96L73); assay: Inhibition of human NSD1 assessed as methyltransferase activity using Nucleosomes as substrate at 10 uM by radioisotope based MT HotSpot assay relative to control; method in brief: as §2
[7] = molecular target: Histone-lysine N-methyltransferase NSD3 (Homo sapiens) (UniProt Q9BZ95); assay: Inhibition of human NSD3 assessed as methyltransferase activity using Nucleosomes as substrate at 10 uM by radioisotope based MT HotSpot assay relative to control; method in brief: as §2
Homo sapiens = species on record: Homo sapiens; assay: Inhibition of human PRMT1 assessed as methyltransferase activity using Histone H4 /H4 (1-15)-Biotin as substrate at 10 uM by radioisotope based MT HotSpot assay relative to control; method in brief: as §2
[8] = molecular target: Histone-arginine methyltransferase CARM1 (Homo sapiens) (UniProt Q86X55); assay: Inhibition of human PRMT4 assessed as methyltransferase activity using Histone H3 as substrate at 10 uM by radioisotope based MT HotSpot assay relative to control; method in brief: as §2
Chain of Histone-arginine methyltransferase CARM1 (Homo sapiens) (Q86X55 whole entry): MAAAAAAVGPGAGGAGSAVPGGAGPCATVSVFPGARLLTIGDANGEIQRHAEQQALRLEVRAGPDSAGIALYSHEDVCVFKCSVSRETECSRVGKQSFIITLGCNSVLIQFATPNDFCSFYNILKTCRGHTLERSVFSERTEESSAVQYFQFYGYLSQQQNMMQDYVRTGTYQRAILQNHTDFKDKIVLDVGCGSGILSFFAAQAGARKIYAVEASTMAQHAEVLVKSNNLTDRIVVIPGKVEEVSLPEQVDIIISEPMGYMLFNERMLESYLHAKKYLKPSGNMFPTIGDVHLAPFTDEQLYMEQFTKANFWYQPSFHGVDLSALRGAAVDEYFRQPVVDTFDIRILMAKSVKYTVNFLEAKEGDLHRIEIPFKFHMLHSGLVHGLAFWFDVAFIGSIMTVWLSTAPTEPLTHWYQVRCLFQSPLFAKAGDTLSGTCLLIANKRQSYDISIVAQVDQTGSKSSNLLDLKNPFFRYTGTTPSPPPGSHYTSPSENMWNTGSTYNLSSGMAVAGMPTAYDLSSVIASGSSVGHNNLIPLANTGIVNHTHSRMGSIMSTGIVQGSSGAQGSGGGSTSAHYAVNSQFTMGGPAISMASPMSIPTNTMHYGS

[9] = molecular target: Protein arginine N-methyltransferase 7 (Homo sapiens) (UniProt Q9NVM4); assay: Inhibition of human PRMT7 assessed as methyltransferase activity using GST-GAR as substrate at 10 uM by radioisotope based MT HotSpot assay relative to control; method in brief: as §2
Chain of Protein arginine N-methyltransferase 7 (Homo sapiens) (Q9NVM4 whole entry): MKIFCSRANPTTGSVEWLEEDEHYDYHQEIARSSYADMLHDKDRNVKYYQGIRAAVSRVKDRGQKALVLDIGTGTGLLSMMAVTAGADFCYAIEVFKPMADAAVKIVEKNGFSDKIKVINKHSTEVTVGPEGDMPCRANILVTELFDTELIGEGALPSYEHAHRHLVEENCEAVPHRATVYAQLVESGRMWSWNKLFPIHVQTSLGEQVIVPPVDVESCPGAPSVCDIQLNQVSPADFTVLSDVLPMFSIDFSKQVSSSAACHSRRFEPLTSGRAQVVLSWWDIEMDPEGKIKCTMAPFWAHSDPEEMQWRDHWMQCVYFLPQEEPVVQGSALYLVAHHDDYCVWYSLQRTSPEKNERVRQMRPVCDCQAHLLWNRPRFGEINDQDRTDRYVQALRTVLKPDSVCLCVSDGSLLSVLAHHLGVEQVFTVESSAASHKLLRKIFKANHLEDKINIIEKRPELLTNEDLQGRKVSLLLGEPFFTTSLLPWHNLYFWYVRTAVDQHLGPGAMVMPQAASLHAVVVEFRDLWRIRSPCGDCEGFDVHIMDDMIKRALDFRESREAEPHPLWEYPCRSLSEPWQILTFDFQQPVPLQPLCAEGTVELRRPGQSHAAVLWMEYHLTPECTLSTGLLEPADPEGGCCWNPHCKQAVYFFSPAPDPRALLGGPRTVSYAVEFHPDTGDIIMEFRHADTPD

[10] = molecular target: Protein arginine N-methyltransferase 8 (Homo sapiens) (UniProt Q9NR22); assay: Inhibition of human PRMT8 assessed as methyltransferase activity using Histone H4 as substrate at 10 uM by radioisotope based MT HotSpot assay relative to control; method in brief: as §2
[11] = molecular target: Histone-lysine N-methyltransferase SETD7 (Homo sapiens) (UniProt Q8WTS6); assay: Inhibition of human SET7/9 assessed as methyltransferase activity using Core histone as substrate at 10 uM by radioisotope based MT HotSpot assay relative to control; method in brief: as §2
Chain of Histone-lysine N-methyltransferase SETD7 (Homo sapiens) (Q8WTS6 whole entry): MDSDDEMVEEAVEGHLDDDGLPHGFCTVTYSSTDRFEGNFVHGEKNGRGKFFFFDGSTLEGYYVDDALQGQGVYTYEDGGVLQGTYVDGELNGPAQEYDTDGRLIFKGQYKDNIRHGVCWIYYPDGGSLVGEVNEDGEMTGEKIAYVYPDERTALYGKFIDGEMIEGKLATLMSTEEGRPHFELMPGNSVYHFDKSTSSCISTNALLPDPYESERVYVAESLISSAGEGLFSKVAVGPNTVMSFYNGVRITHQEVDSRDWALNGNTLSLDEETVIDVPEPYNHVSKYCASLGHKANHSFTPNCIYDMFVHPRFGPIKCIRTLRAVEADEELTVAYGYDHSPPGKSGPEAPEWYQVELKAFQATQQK

[12] = molecular target: N-lysine methyltransferase KMT5A (Homo sapiens) (UniProt Q9NQR1); assay: Inhibition of human SET8 assessed as methyltransferase activity using Nucleosomes as substrate at 10 uM by radioisotope based MT HotSpot assay relative to control; method in brief: as §2
Chain of N-lysine methyltransferase KMT5A (Homo sapiens) (Q9NQR1 whole entry): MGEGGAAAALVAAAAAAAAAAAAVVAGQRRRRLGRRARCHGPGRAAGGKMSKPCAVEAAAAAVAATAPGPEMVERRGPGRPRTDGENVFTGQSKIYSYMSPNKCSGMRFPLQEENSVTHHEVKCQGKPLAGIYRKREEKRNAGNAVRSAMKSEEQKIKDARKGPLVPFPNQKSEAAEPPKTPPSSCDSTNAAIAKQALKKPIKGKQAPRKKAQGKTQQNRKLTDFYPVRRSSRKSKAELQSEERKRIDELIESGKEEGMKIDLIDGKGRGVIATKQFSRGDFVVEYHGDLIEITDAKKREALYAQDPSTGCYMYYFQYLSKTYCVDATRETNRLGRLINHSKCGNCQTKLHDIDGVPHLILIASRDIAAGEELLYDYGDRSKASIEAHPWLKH

[13] = molecular target: Histone-lysine N-methyltransferase EZH2 (Homo sapiens) (UniProt Q15910); assay: Inhibition of human EZH2 assessed as methyltransferase activity using Core Histone as substrate at 10 uM by radioisotope based MT HotSpot assay relative to control; method in brief: as §2
Chain of Histone-lysine N-methyltransferase EZH2 (Homo sapiens) (Q15910 whole entry, looked up): as the sequence (Q15910 whole entry, looked up) above

[14] = molecular target: T1, von Hippel-Lindau disease tumor suppressor/Histone-lysine N-methyltransferase EZH2; assay: PROTAC activity at VHL/EZH2 degradation in human MV4-11 cells assessed as protein degradation at 0.03 to 0.3 microM measured after 24 hrs by Western blot analysis; format: cell-based; conditions: dose 0.03-0.3 µM; method in brief: as §1
[15] = molecular target: T1, von Hippel-Lindau disease tumor suppressor/Histone-lysine N-methyltransferase EZH2; assay: PROTAC activity at VHL/EZH2 degradation in human RS4-11 cells assessed as protein degradation at 0.1 uM measured after 24 hrs by Western blot analysis; format: cell-based; method in brief: as §1
RS4-11 = assay: Anti-proliferative activity against human RS4-11 cells assessed as cell viability measured after 5 days incubation by CCK-8 assay; format: functional, cell-based; conditions: RS4-11, 120 h
Method in brief: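 Cells plated at 3,000–10,000 per well and exposed to serial dilutions for 5 days at 37 °C. CCK-8 (1x) was added for 2–4 h, with absorbance read at 450 nm against a 690 nm reference. IC50 was taken from curve fits. Leukemia lines were grown in RPMI-1640, K562 in IMDM and MDA-MB-468 in DMEM, all with 10 % FBS. Values are means ± SD of two biological experiments (three for BT549 and MDA-MB-468).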

BT-549 [16] = assay: Inhibition of cell growth in human BT-549 cell spheroid TNBC model assessed as reduction in size of spheroid at 2.5 to 20 uM measured after 5 days by 3D cell culture assay; format: functional, cell-based; conditions: dose 2.5-20 µM, time 5.0 day
Method in brief: (§3)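 BT549 cells were coated with nanoshuttle (1 μL per 2000 cells, 24 h) and magnetically levitated in low-adhesion plates. They were grown 7 days at 37 °C until a single solid spheroid formed, then treated 5 d with compound or DMSO. Spheroid area was measured from images, and viability by CellTiter-Glo 3D. Data are means ± SD of three biological experiments, analysed by one-way ANOVA.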

BT-549 [17] = assay: Anti-proliferative activity against human BT-549 cells spheroid TNBC model assessed as decrease in cell viability at 2.5 to 20 uM by Cell Titer Glo 3D assay; format: functional, cell-based; conditions: dose 2.5-20 µM; method in brief: as §3
[18] = Toxicity in mouse at 50 mg/kg, ip measured after 4 hrs; format: organism-based; conditions: in vivo
[19] = molecular target: Histone-lysine N-methyltransferase EHMT1 (Homo sapiens) (UniProt Q9H9B1); assay: Inhibition of human GLP assessed as methyltransferase activity using Histone H3 as substrate at 10 uM by radioisotope based MT HotSpot assay relative to control
[20] = molecular target: Histone-lysine N-methyltransferase SUV39H2 (Homo sapiens) (UniProt Q9H5I1); assay: Inhibition of human SUV39H2 assessed as methyltransferase activity using Histone H3 as substrate at 10 uM by radioisotope based MT HotSpot assay relative to control
Chain of Histone-lysine N-methyltransferase SUV39H2 (Homo sapiens) (Q9H5I1 whole entry, looked up): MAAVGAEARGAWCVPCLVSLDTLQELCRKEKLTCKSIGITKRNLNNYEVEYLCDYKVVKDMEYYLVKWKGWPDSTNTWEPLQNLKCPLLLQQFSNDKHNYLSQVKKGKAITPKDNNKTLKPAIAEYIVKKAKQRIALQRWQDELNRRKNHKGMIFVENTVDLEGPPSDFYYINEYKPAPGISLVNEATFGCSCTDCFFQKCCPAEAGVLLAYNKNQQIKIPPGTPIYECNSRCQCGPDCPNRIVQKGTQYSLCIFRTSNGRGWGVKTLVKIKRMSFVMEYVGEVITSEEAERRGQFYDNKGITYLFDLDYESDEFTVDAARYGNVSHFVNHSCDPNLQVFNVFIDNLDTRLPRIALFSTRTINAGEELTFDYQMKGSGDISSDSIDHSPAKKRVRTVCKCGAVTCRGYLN

SMILES: CCN(c1cc(-c2ccc(CN3CCN(CCC(=O)NCCCCCCCCCCC(=O)N[C@H](C(=O)N4C[C@H](O)C[C@H]4C(=O)NCc4ccc(-c5scnc5C)cc4)C(C)(C)C)CC3)cc2)cc(C(=O)NCc2c(C)cc(C)[nH]c2=O)c1C)C1CCOCC1
- Activity [1]: 100%
- Activity [2]: Active
- Activity [3]: Active
- inhibition [4]: < 50%
- inhibition [5]: < 50%
- inhibition [6]: < 50%
- inhibition [7]: < 50%
- inhibition (Homo sapiens): < 50%
- inhibition [8]: < 50%
- inhibition [9]: < 50%
- inhibition [10]: < 50%
- inhibition [11]: < 50%
- inhibition [12]: < 50%
- inhibition [13]: Active
- Activity [14]: 100%
- Activity [15]: Active
- IC50 (RS4-11): 410 nM
- inhibition (BT-549 [16]): Active
- Activity (BT-549 [17]): Active
- Activity [18]: Non-Toxic
- inhibition [19]: < 50%
- inhibition [20]: < 50%
